Data: ChEMBL document CHEMBL1134691, “3-Phenyl-5-acyloxymethyl-2H,5H-furan-2-ones: synthesis and biological activity of a novel group of potential antifungal drugs” (2001)
Values after ≈ are worked out from the molar mass of the structure shown.

How the values were obtained:
Pichia kudriavzevii [1] = experiment: Inhibition of Candida krusei E28 growth for 24 hours in vitro.; type: functional
How it was run: (§1)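 NCCLS M27-A broth microdilution in RPMI 1640 with L-glutamine and 0.165 M MOPS, pH 7.0. Isolates kept on Sabouraud dextrose agar. Inoculum 5 × 10^3 cfu/mL final. Compounds were diluted in DMSO (≤2% final) and tested in 2-fold dilutions of 1000–0.24 µmol/L. Incubation at 35 °C, OD540 read at 24 and 48 h. MIC = 80% growth inhibition versus control; assays run twice in duplicate.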

Pichia kudriavzevii [2] = experiment: Inhibition of Candida krusei ATCC 6258 growth for 48 hours in vitro.; type: functional; how it was run: as §1
Clavispora lusitaniae [3] = experiment: Inhibition of Candida lusitaniae 2446/I growth for 48 hours in vitro.; type: functional; how it was run: as §1
Candida albicans [4] = experiment: Inhibition of Candida albicans ATCC 90028 for 48 hours in vitro.; type: functional; how it was run: as §1
Nakaseomyces glabratus [5] = experiment: Inhibition of Candida glabrata 20/I growth for 48 hours in vitro.; type: functional; how it was run: as §1
Aspergillus fumigatus [6] = experiment: Inhibition of Aspergillus fumigatus 231 growth for 48 hours in vitro.; type: functional
How it was run: (§2)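 Filamentous isolates tested by microdilution per NCCLS M27-A in RPMI 1640 plus L-glutamine, buffered with 0.165 M MOPS to pH 7.0. Final inoculum 5 × 10^3 cfu/mL. Compounds in DMSO (final ≤2%), 2-fold series over 1000–0.24 µmol/L. Plates held at 35 °C and read visually after 24 and 48 h. MIC taken as 80% inhibition of control growth; determined twice in duplicate.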

Pichia kudriavzevii [7] = experiment: Inhibition of Candida krusei E28 growth for 48 hours in vitro.; type: functional; how it was run: as §1
Candida albicans [8] = experiment: Inhibition of Candida albicans ATCC 44859 growth for 24 hours in vitro.; type: functional; how it was run: as §1
Candida parapsilosis [9] = experiment: Inhibition of Candida parapsilosis ATCC 22019 growth for 48 hours in vitro.; type: functional; how it was run: as §1
Candida albicans [10] = experiment: Inhibition of Candida albicans ATCC 44859 growth for 48 hours in vitro.; type: functional; how it was run: as §1
Nakaseomyces glabratus [11] = experiment: Inhibition of Candida glabrata 20/I growth for 24 hours in vitro.; type: functional; how it was run: as §1
Pichia kudriavzevii [12] = experiment: Inhibition of Candida krusei ATCC 6258 growth for 24 hours in vitro.; type: functional; how it was run: as §1
Clavispora lusitaniae [13] = experiment: Inhibition of Candida lusitaniae 2446/I growth for 24 hours in vitro.; type: functional; how it was run: as §1
Lichtheimia corymbifera [14] = experiment: In vitro inhibition of Absidia corymbifera 272 growth for 48 hours.; type: functional; how it was run: as §2
Candida albicans [15] = experiment: Inhibition of Candida albicans ATCC 90028 for 24 hours in vitro.; type: functional; how it was run: as §1
Lichtheimia corymbifera [16] = experiment: In vitro inhibition of Absidia corymbifera 272 growth for 24 hours.; type: functional; how it was run: as §2
Candida parapsilosis [17] = experiment: Inhibition of Candida parapsilosis ATCC 22019 growth for 24 hours in vitro.; type: functional; how it was run: as §1
Trichosporon beigelii [18] = experiment: Inhibition of Trichosporon beigelli 1188 for 24 hours in vitro.; type: functional
How it was run: (§3)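 Microdilution following NCCLS M27-A. Medium: RPMI 1640 with L-glutamine, 0.165 M MOPS, pH 7.0. Final inoculum 5 × 10^3 cfu/mL. Compounds dissolved in DMSO, final ≤2%, serially halved from 1000 to 0.24 µmol/L. Incubated at 35 °C and read at 24 and 48 h. MIC defined as 80% inhibition of control growth; run twice in duplicate.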

Candida tropicalis [19] = experiment: Inhibition of Candida tropicalis 156 growth for 24 hours in vitro.; type: functional; how it was run: as §1
Aspergillus fumigatus [20] = experiment: Inhibition of Aspergillus fumigatus 231 growth for 24 hours in vitro.; type: functional; how it was run: as §2
Candida tropicalis [21] = experiment: Inhibition of Candida tropicalis 156 growth for 48 hours in vitro.; type: functional; how it was run: as §1
[22] = Inhibition of Trichophyton mentagrophytes 445 growth for 72 hours in vitro.; type: functional, Arthroderma benhamiae
How it was run: (§4)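 Dermatophyte grown in MOPS-buffered (0.165 M, pH 7.0) RPMI 1640 containing L-glutamine, in an M27-A microdilution format. Inoculum 5 × 10^3 cfu/mL final. Compounds from DMSO stocks (≤2% final), 2-fold dilutions 1000–0.24 µmol/L. Incubated at 35 °C, growth judged visually at 72 and 120 h. MIC endpoint is 80% inhibition relative to control; measured twice in duplicate.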

[23] = Inhibition of Trichophyton mentagrophytes 445 growth for 120 hours in vitro.; type: functional, Arthroderma benhamiae; how it was run: as §4
Trichosporon beigelii [24] = experiment: Inhibition of Trichosporon beigelli 1188 for 48 hours in vitro.; type: functional; how it was run: as §3
[25] = Pichia kudriavzevii, 24 h, read-out: MIC
[26] = Clavispora lusitaniae, 48 h, read-out: MIC
[27] = Candida albicans, ATCC 90028, 48 h, read-out: MIC
[28] = Aspergillus fumigatus, 48 h, read-out: MIC
[29] = Candida albicans, ATCC 44859, 24 h, read-out: MIC
[30] = Lodderomyces parapsilosis, ATCC 22019, 48 h, read-out: MIC
[31] = Candida albicans, ATCC 44859, 48 h, read-out: MIC
[32] = Clavispora lusitaniae, 24 h, read-out: MIC
[33] = Lichtheimia corymbifera, 48 h, read-out: MIC
[34] = Candida albicans, ATCC 90028, 24 h, read-out: MIC
[35] = Lodderomyces parapsilosis, ATCC 22019, 24 h, read-out: MIC

Compound | MIC (Pichia kudriavzevii [1]; [25]) | MIC (Clavispora lusitaniae [3]; [26]) | MIC (Candida albicans [4]; [27]) | MIC (Nakaseomyces glabratus [5]) | MIC (Aspergillus fumigatus [6]; [28]) | MIC (Candida albicans [8]; [29]) | MIC (Candida parapsilosis [9]; [30]) | MIC (Candida albicans [10]; [31]) | MIC (Nakaseomyces glabratus [11]) | MIC (Clavispora lusitaniae [13]; [32]) | MIC (Lichtheimia corymbifera [14]; [33]) | MIC (Candida albicans [15]; [34]) | MIC (Candida parapsilosis [17]; [35]) | MIC (Pichia kudriavzevii [7]) | MIC (Candida tropicalis [21]) | MIC (Pichia kudriavzevii [12]) | MIC (Lichtheimia corymbifera [16]) | further results
C[C@@H]1[C@H](O)[C@@H](C)/C=C/C=C/C=C/C=C/C=C/C=C/C=C/[C@H](O[C@@H]2O[C@H](C)[C@@H](O)[C@H](N)[C@@H]2O)C[C@@H]2O[C@](O)(C[C@@H](O)C[C@@H](O)[C@H](O)CC[C@@H](O)C[C@@H](O)CC(=O)O[C@H]1C)C[C@H](O)[C@H]2C(=O)O [AMPHOTERICIN B] | 2.16 µM (≈ 2 µg/mL) | 2.16 µM (≈ 2 µg/mL) | 2.16 µM (≈ 2 µg/mL) | 2 µg/mL (≈ 2.16 µM) | 0.54 µM (≈ 0.499 µg/mL) | 1.08 µM (≈ 0.998 µg/mL) | 2.16 µM (≈ 2 µg/mL) | 1.08 µM (≈ 0.998 µg/mL) | 2 µg/mL | 2.16 µM (≈ 2 µg/mL) | 2.16 µM (≈ 2 µg/mL) | 2.16 µM (≈ 2 µg/mL) | 2.16 µM (≈ 2 µg/mL) | – | – | – | – | MIC (Pichia kudriavzevii [2]; Pichia kudriavzevii, ATCC 6258, 48 h, read-out: MIC): 4.33 µM (≈ 4 µg/mL); MIC (Pichia kudriavzevii [7]; Pichia kudriavzevii, 48 h, read-out: MIC): 4.33 µM (≈ 4 µg/mL); MIC (Pichia kudriavzevii [12]; Pichia kudriavzevii, ATCC 6258, 24 h, read-out: MIC): 2.16 µM (≈ 2 µg/mL); MIC (Lichtheimia corymbifera [16]; Lichtheimia corymbifera, 24 h, read-out: MIC): 2.16 µM (≈ 2 µg/mL)
CC(C)(C)C(=O)OCC1C=C(c2ccc(Cl)c(Cl)c2)C(=O)O1 (single isomer, unassigned; (+)) | – | – | – | 1.34 uM l-1 | – | – | – | – | 0.67 µM | – | – | – | – | 10.73 uM l-1 | 10.73 uM l-1 | 5.36 uM l-1 | 10.73 uM l-1 | MIC (Pichia kudriavzevii [1]): 5.36 uM l-1; MIC (Trichosporon beigelii [18]): 2.68 uM l-1; MIC (Candida tropicalis [19]): 5.36 uM l-1; MIC (Clavispora lusitaniae [3]): 2.68 uM l-1; MIC (Candida albicans [4]): 2.68 µM (≈ 0.92 µg/mL); MIC (Aspergillus fumigatus [20]): 1.34 uM l-1; MIC (Aspergillus fumigatus [6]): 2.68 uM l-1; MIC (Candida albicans [8]): 0.67 µM (≈ 0.23 µg/mL); MIC (Candida parapsilosis [9]): 5.36 uM l-1; MIC [22]: 0.34 µM (≈ 0.117 µg/mL); MIC (Candida albicans [10]): 1.34 uM l-1; MIC [23]: 0.67 uM l-1; MIC (Clavispora lusitaniae [13]): 1.34 uM l-1; MIC (Lichtheimia corymbifera [14]): 10.73 uM l-1; MIC (Trichosporon beigelii [24]): 5.36 uM l-1; MIC (Candida albicans [15]): 1.34 uM l-1; MIC (Candida parapsilosis [17]): 2.68 uM l-1
CC(C)(C)C(=O)OCC1C=C(c2ccc(Cl)c(Cl)c2)C(=O)O1 (stereo in doubt; (-)2c) | 7.81 µM (≈ 2.68 µg/mL) | 7.81 µM (≈ 2.68 µg/mL) | 7.81 µM (≈ 2.68 µg/mL) | – | 7.81 µM (≈ 2.68 µg/mL) | 1.95 µM (≈ 0.669 µg/mL) | 15.6 µM (≈ 5.36 µg/mL) | 3.91 µM (≈ 1.34 µg/mL) | – | 3.91 µM (≈ 1.34 µg/mL) | 62.5 µM (≈ 21.5 µg/mL) | 3.91 µM (≈ 1.34 µg/mL) | 7.81 µM (≈ 2.68 µg/mL) | 5.36 uM l-1 | 5.36 uM l-1 | 2.68 uM l-1 | 5.36 uM l-1 | MIC (Pichia kudriavzevii [2]): 10.73 uM l-1
